Results as given in ChEMBL document CHEMBL1153881, “The influence of an ethylene spacer on the 5-HT(1A) and 5-HT(2A) receptor affinity of arylpiperazine derivatives of amides with N-acylated amino acids and 3-differently substituted pyrrolidine-2,5-diones” (Eur J Med Chem, 2009).

What was measured:
[1] = biological target: 5-hydroxytryptamine receptor 2A (Rattus norvegicus, UniProt P14842); assay: Displacement of [3H]ketanserin from 5HT2A receptor in rat cortical membrane; format: cell membranes
Sequence of 5-hydroxytryptamine receptor 2A (P14842 whole entry): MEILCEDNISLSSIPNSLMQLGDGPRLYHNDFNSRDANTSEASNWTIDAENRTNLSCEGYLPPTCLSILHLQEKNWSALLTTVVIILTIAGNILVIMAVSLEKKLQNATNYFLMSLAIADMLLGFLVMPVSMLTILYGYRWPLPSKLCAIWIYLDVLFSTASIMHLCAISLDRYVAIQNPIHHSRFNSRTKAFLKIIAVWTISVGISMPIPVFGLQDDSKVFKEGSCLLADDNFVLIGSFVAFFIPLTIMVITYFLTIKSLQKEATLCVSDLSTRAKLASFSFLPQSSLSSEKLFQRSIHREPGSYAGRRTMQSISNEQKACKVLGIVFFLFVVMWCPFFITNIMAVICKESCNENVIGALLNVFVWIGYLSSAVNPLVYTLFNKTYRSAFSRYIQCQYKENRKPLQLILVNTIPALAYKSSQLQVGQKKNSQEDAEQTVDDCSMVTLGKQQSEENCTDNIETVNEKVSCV

[2] = biological target: T1, 5-hydroxytryptamine receptor 1A (Rattus norvegicus, UniProt P19327); assay: Displacement of [3H]8-OH-DPAT from 5HT1A receptor in rat hippocampal membrane; format: cell membranes, Hippocampus
T1 sequence (P19327 whole entry): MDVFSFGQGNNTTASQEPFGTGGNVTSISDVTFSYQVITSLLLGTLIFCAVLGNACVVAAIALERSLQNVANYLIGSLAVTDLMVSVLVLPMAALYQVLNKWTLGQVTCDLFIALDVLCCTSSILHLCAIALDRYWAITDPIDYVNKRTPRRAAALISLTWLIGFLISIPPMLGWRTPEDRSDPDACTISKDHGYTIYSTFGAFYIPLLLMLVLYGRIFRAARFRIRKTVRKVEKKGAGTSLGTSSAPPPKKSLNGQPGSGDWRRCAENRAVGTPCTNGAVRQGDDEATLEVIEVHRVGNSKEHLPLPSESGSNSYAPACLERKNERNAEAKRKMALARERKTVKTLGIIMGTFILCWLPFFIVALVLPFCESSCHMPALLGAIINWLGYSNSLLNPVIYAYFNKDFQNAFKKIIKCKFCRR
How it was run: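 Native receptor in rat hippocampal membranes, labelled with [3H]-8-OH-DPAT (170 Ci/mmol) and displaced by the compounds, which were tested without further purification. Screening used two compound concentrations. Full binding curves used 7–9 concentrations, each run in triplicate, and Ki was derived from inhibition of binding.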

Compound | Ki [1] [nM] | Ki [2] [nM]
O=C(N[C@H]1CC(=O)N(CCN2CCN(c3cccc(Cl)c3)CC2)C1=O)C1CCCCC1 | 1410 | 3780
O=C(NCCN1CCN(c2cccc(Cl)c2)CC1)[C@@H]1CCCN1C(=O)c1ccccc1 | 1300 | 1950
O=C1CC(C2CCCCC2)C(=O)N1CCN1CCN(c2cccc(Cl)c2)CC1 (stereo not drawn) | 137 | 227
COc1ccccc1N1CCN(CCCN2C(=O)C[C@H](NC(=O)C34CC5CC(CC(C5)C3)C4)C2=O)CC1 | – | 63
O=C1CC2(CCCCC2)C(=O)N1CCN1CCN(c2cccc(Cl)c2)CC1 | 15 | 4.3
O=C(NCCN1CCN(c2cccc(Cl)c2)CC1)[C@@H]1CCC(=O)N1C(=O)C1CCCCC1 | 3260 | 8520
O=C(NCCCN1CCN(c2cccc(Cl)c2)CC1)[C@@H]1CCC(=O)N1C(=O)C1CCCCC1 | 800 | 1730
O=C(N[C@H]1CC(=O)N(CCN2CCN(c3cccc(Cl)c3)CC2)C1=O)c1ccccc1 | 1740 | 10000
COc1ccccc1N1CCN(CCN2C(=O)CCC2=O)CC1 | 17600 | 2090
COc1ccccc1N1CCN(CCCCNC(=O)[C@@H]2CCCN2C(=O)C2CCCCC2)CC1 | 990 | 19
COc1ccccc1N1CCN(CCN2C(=O)C[C@H](NC(=O)C34CC5CC(CC(C5)C3)C4)C2=O)CC1 | 4800 | 579
COc1ccccc1N1CCN(CCCNC(=O)[C@@H]2CCCN2C(C)=O)CC1 | 3140 | 580
O=C(NCCN1CCN(c2cccc(Cl)c2)CC1)[C@@H]1CCCN1C(=O)C1CCCC1 | 357 | 2010
O=C1CCC(=O)N1CCN1CCN(c2cccc(Cl)c2)CC1 | 2120 | 3670
COc1ccccc1N1CCN(CCCN2C(=O)C[C@H](NC(=O)CC3CC4CCC3C4)C2=O)CC1 (stereo partly drawn) | – | 40
COc1ccccc1N1CCN(CCCCNC(=O)[C@@H]2CCCN2C(=O)C23CC4CC(CC(C4)C2)C3)CC1 | 503 | 3
COc1ccccc1N1CCN(CCN2C(=O)CC(NC(C)=O)C2=O)CC1 (stereo not drawn) | 5680 | 7590
COc1ccccc1N1CCN(CCNC(=O)[C@@H]2CCCN2C(=O)C2CCCCC2)CC1 | 2330 | 3550

Compound | Ki [1] [nM] | Ki [2] [nM]
COc1ccccc1N1CCN(CCCCNC(=O)[C@@H]2CCC(=O)N2C(=O)C2CCCCC2)CC1 | – | 17
O=C(NCCCCN1CCN(c2cccc(Cl)c2)CC1)[C@@H]1CCC(=O)N1C(=O)C1CCCCC1 | 163 | 111
COc1ccccc1N1CCN(CCNC(=O)[C@@H]2CCCN2C(C)=O)CC1 | 8600 | 6600
O=C(NCCCCN1CCN(c2cccc(Cl)c2)CC1)[C@@H]1CCCN1C(=O)c1ccccc1 | 128 | 78
O=C(N[C@H]1CC(=O)N(CCCN2CCN(c3cccc(Cl)c3)CC2)C1=O)C1CCCCC1 | 92 | 360
COc1ccccc1N1CCN(CCN2C(=O)C[C@H](NC(=O)C3CCCCC3)C2=O)CC1 | 7340 | 7440
COc1ccccc1N1CCN(CCN2C(=O)CC(C3CCCCC3)C2=O)CC1 (stereo not drawn) | 868 | 24
COc1ccccc1N1CCN(CCNC(=O)[C@@H]2CCCN2C(=O)C23CC4CC(CC(C4)C2)C3)CC1 | 1920 | 350
COc1ccccc1N1CCN(CCCN2C(=O)C[C@H](NC(C)=O)C2=O)CC1 | – | 480
COc1ccccc1N1CCN(CCCCN2C(=O)C[C@H](NC(C)=O)C2=O)CC1 | – | 69
COc1ccccc1N1CCN(CCCN2C(=O)C[C@H](NC(=O)C3CCCCC3)C2=O)CC1 | – | 230
COc1ccccc1N1CCN(CCCNC(=O)[C@@H]2CCC(=O)N2C(=O)c2ccccc2)CC1 | – | 390
O=C(N[C@H]1CC(=O)N(CCCCN2CCN(c3cccc(Cl)c3)CC2)C1=O)c1ccccc1 | 75 | 41
COc1ccccc1N1CCN(CCNC(=O)[C@@H]2CCC(=O)N2C(=O)C2CCCCC2)CC1 | 14900 | 1000
COc1ccccc1N1CCN(CCN2C(=O)CC3(CCCCC3)C2=O)CC1 | 254 | 5.7
COc1ccccc1N1CCN(CCNC(=O)[C@@H]2CCC(=O)N2C(=O)c2ccccc2)CC1 | 8710 | 1510
COc1ccccc1N1CCN(CCN2C(=O)C[C@H](NC(=O)CC3CC4CCC3C4)C2=O)CC1 (stereo partly drawn) | 12400 | 497
